The term EC50 denotes the concentration needed to bring the measured effect to its halfway point. A word on the IC50: it is the concentration that inhibits the measured activity by half. For orientation: AUC(0-inf) means the area under the concentration-time curve extrapolated to infinity. One may read the half-life as the time needed for the level to fall by half in the phase considered. Low readings indicate rapid decline, high ones slow decline. The clearance is the volume of plasma or blood freed of the substance per unit of time. Low values mean inefficient removal, high ones efficient removal. A word on the bioavailability: it is the share of a dose that reaches the circulation, judged against a reference dose that is usually intravenous. As usually defined, the Cmax is the peak of the concentration-time curve.

In one data set the test system is Hepatitis C virus. Put plainly: Antiviral activity against HCV1a H77 assessed as inhibition of viral replication by cell-based replicon assay. The data set is classed as functional, organism-based, Hepacivirus hominis. The note with it: genotype 1a H77. A digest of the protocol:
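Stable luciferase-reporter subgenomic replicon Huh-7 lines (1a H77; 1b Con1) were seeded at 5000 cells/well in DMEM with 5% FBS. The next day an eight-point half-log dilution series was added from DMSO stocks. After 3 days the cells were lysed, luciferin was added and luminescence was read. EC₅₀ came from percent inhibition of replication at each concentration.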

Data set [1] can be described thus: Inhibition of HCV1a H77 NS5B assessed as [3H]UTP incorporation into RNA by scintillation counting. Further details: species or system Hepatitis C virus (isolate H77). A digest of the protocol: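 Two-fold serial inhibitor dilutions were preincubated for 15 min at room temperature with NS5B (genotype 1a H77 or genotype 1b BK, 20-50 nM) in 20 mM Tris-Cl pH 7.4, 2 mM MnCl₂, 1 mM DTT, 1 mM EDTA and 60-125 µM GTP. Reactions were started with 20 µM CTP, 20 µM ATP, 1 µM ³H-UTP, 5 nM template RNA and RNase inhibitor, then run 2-4 h at room temperature.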

A short description of data set [2]: AUC (0 to infinity) in Sprague-Dawley rat at 5 mg/kg, po. As to conditions: plasma. On the set-up: time infinity, dose 5 mg/kg, route oral. The class given is ADME, organism-based. Put shortly: (§1)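 Overnight-fasted Sprague-Dawley rats (n = 3) received a single 5 mg/kg iv or oral dose in DMSO/PEG400 (1:9, v/v). Mean concentrations were fitted multiexponentially. AUC₀₋ₜ was calculated by linear trapezoidal rule and extrapolated to infinity using Cₜ divided by the terminal rate constant.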

Data set [3] can be described thus: Half life in Sprague-Dawley rat at 5 mg/kg, iv. The data set is classed as ADME, organism-based. On the set-up: dose 5 mg/kg, route intravenous. The note with it: in vivo. A digest of the protocol:
as §1

A short description of data set [4]: Clearance in Sprague-Dawley rat at 5 mg/kg, iv. The class given is ADME, organism-based. Further details: dose 5 mg/kg, route intravenous. As to conditions: in vivo. Put shortly:
as §1

Data set [5] in a line: Oral bioavailability in Sprague-Dawley rat at 5 mg/kg. The data set is classed as ADME, organism-based. The note with it: in vivo. Put shortly: as §1
Data set [6] can be described thus: Cmax in Sprague-Dawley rat at 5 mg/kg, po. The class given is ADME, organism-based. On the set-up: dose 5 mg/kg, route oral. The note with it: in vivo. Put shortly:
as §1

Turning to `CC(C)(C)CCC1(NCc2ccccc2)C(=O)C(C2=NS(=O)(=O)c3cc(NS(C)(=O)=O)ccc3N2)=C(O)c2ccccc21` (stereo not drawn), in the data set on Hepatitis C virus, the EC50 is 10 nM. Also, in data set [1], the IC50 was 17 nM.

On to `CC(C)(C)CCC1(NCc2csc3ccccc23)C(=O)C(C2=NS(=O)(=O)c3cc(NS(C)(=O)=O)ccc3N2)=C(O)c2ccccc21` (stereo not drawn), for which the EC50 in the data set on Hepatitis C virus worked out at 13 nM. Moreover, the IC50 in data set [1] was found to be 19 nM.

Regarding `CC(C)(C)CCC1(NCc2ccc(C#N)cc2)C(=O)C(C2=NS(=O)(=O)c3cc(NS(C)(=O)=O)ccc3N2)=C(O)c2ccccc21` (stereo not drawn), in the data set with Hepatitis C virus, the EC50 is 17 nM. The IC50 in data set [1] is 13 nM.

For `CC(C)(C)CCC1(NC(=O)c2ccccc2)C(=O)C(C2=NS(=O)(=O)c3cc(NS(C)(=O)=O)ccc3N2)=C(O)c2ccccc21` (stereo not drawn), in data set [1], the IC50 was found to be 151 nM.

Compound `Cc1cccc(C)c1CNC1(CCC(C)(C)C)C(=O)C(C2=NS(=O)(=O)c3cc(NS(C)(=O)=O)ccc3N2)=C(O)c2ccccc21` (stereo not drawn) gave an AUC(0-inf) in data set [2] of 3500 ng·h/mL. In data set [3], this compound gave a half-life of 300 min. In addition, in the data set on Hepatitis C virus, the EC50 stood at 21 nM. In data set [4], this compound gave a clearance of 13 mL/min/kg. This compound had a bioavailability in data set [5] of 53.7%. The IC50 in data set [1] was 24 nM. In data set [6], this compound returned a Cmax of 460 ng/mL.

Regarding `CC(C)CCC1(NC(N)=O)C(=O)C(C2=NS(=O)(=O)c3cc(NS(C)(=O)=O)ccc3N2)=C(O)c2ccccc21` (stereo not drawn), the EC50 in the data set with Hepatitis C virus was found to be 576 nM. In addition, the IC50 in data set [1] is 27 nM.

Take `COc1ccc(CNC2(CCC(C)(C)C)C(=O)C(C3=NS(=O)(=O)c4cc(NS(C)(=O)=O)ccc4N3)=C(O)c3ccccc32)cc1` (stereo not drawn): in the data set on Hepatitis C virus, the EC50 worked out at 13 nM. Further, the IC50 in data set [1] came to 13 nM.

Compound `CC(C)CC[C@@]1(N)C(=O)C(C2=NS(=O)(=O)c3cc(NS(C)(=O)=O)ccc3N2)=C(O)c2ccccc21` had a half-life in data set [3] of 18 min. For the same compound, in the data set on Hepatitis C virus, the EC50 is 37 nM. For the same compound, the clearance in data set [4] is 35.3 mL/min/kg. Besides, the bioavailability in data set [5] came to 0%. For the same compound, the IC50 in data set [1] worked out at 4 nM.

Consider `CC(C)(C)CCC1(NCc2cccnc2)C(=O)C(C2=NS(=O)(=O)c3cc(NS(C)(=O)=O)ccc3N2)=C(O)c2ccccc21` (stereo not drawn), for which the EC50 with Hepatitis C virus was 15 nM. Moreover, the IC50 in data set [1] came to 10 nM.

Consider `COC(=O)NC1(CCC(C)C)C(=O)C(C2=NS(=O)(=O)c3cc(NS(C)(=O)=O)ccc3N2)=C(O)c2ccccc21` (stereo not drawn), for which the EC50 with Hepatitis C virus was determined as 210 nM. In addition, the IC50 in data set [1] came out at 25 nM.

As for `CC(C)(C)CCC1(NCc2ccc(-c3ccccc3)cc2)C(=O)C(C2=NS(=O)(=O)c3cc(NS(C)(=O)=O)ccc3N2)=C(O)c2ccccc21` (stereo not drawn), the IC50 in data set [1] came out at 27 nM.

In the case of `CC(C)(C)CCC1(NCc2ccc(O)cc2)C(=O)C(C2=NS(=O)(=O)c3cc(NS(C)(=O)=O)ccc3N2)=C(O)c2ccccc21` (stereo not drawn), the EC50 with Hepatitis C virus was 13 nM. Besides, the IC50 in data set [1] worked out at 20 nM.

In data set [2], `Cc1cccc(CNC2(CCC(C)(C)C)C(=O)C(C3=NS(=O)(=O)c4cc(NS(C)(=O)=O)ccc4N3)=C(O)c3ccccc32)n1` (stereo not drawn) had an AUC(0-inf) of 1340 ng·h/mL. In addition, the half-life in data set [3] was 60 min. The EC50 in the data set with Hepatitis C virus amounted to 13 nM. For the same compound, in data set [4], the clearance is 28.3 mL/min/kg. This compound showed a bioavailability in data set [5] of 33.8%. Also, the IC50 in data set [1] was 15 nM. The same compound came in with a Cmax in data set [6] of 150 ng/mL.

On to `COc1ccccc1CNC1(CCC(C)(C)C)C(=O)C(C2=NS(=O)(=O)c3cc(NS(C)(=O)=O)ccc3N2)=C(O)c2ccccc21` (stereo not drawn), for which the AUC(0-inf) in data set [2] is 1600 ng·h/mL. Also, the half-life in data set [3] was 192 min. For the same compound, the EC50 in the data set with Hepatitis C virus came to 6 nM. Further, in data set [4], the clearance was 25 mL/min/kg. The bioavailability in data set [5] was 48%. For the same compound, in data set [1], the IC50 stood at 15 nM. In addition, the concentration in data set [6] peaked (Cmax) at 400 ng/mL.

`CC(C)CCC1(NS(C)(=O)=O)C(=O)C(C2=NS(=O)(=O)c3cc(NS(C)(=O)=O)ccc3N2)=C(O)c2ccccc21` (stereo not drawn): the EC50 with Hepatitis C virus is 69 nM. Besides, the IC50 in data set [1] was 24 nM.

`CC(C)CC[C@@]1(NS(C)(=O)=O)C(=O)C(C2=NS(=O)(=O)c3cc(NS(C)(=O)=O)ccc3N2)=C(O)c2ccccc21`: the half-life in data set [3] is 12 min. Moreover, the EC50 in the data set on Hepatitis C virus stood at 56 nM. For the same compound, the clearance in data set [4] is 71.7 mL/min/kg. In data set [5], this compound showed a bioavailability of 0%. The IC50 in data set [1] amounted to 7 nM.

In turn, `Cc1ccc(CNC2(CCC(C)(C)C)C(=O)C(C3=NS(=O)(=O)c4cc(NS(C)(=O)=O)ccc4N3)=C(O)c3ccccc32)cn1` (stereo not drawn) gave a half-life in data set [3] of 30 min. Further, the EC50 with Hepatitis C virus stood at 11 nM. The clearance in data set [4] is 98.3 mL/min/kg. This compound also returned a bioavailability in data set [5] of 0%. Besides, in data set [1], the IC50 amounted to 14 nM.

With `Cn1ccnc1CNC1(CCC(C)(C)C)C(=O)C(C2=NS(=O)(=O)c3cc(NS(C)(=O)=O)ccc3N2)=C(O)c2ccccc21` (stereo not drawn), the EC50 with Hepatitis C virus turned out to be 29 nM. Also, the IC50 in data set [1] came to 9 nM.

Regarding `CC(C)CCC1(NCc2ccccc2)C(=O)C(C2=NS(=O)(=O)c3cc(NS(C)(=O)=O)ccc3N2)=C(O)c2ccccc21` (stereo not drawn), the EC50 with Hepatitis C virus is 34 nM. Also, the IC50 in data set [1] was 19 nM.

In the case of `Cc1cc(CNC2(CCC(C)(C)C)C(=O)C(C3=NS(=O)(=O)c4cc(NS(C)(=O)=O)ccc4N3)=C(O)c3ccccc32)n(C)n1` (stereo not drawn), the concentration giving a half-maximal response (EC50) in the data set with Hepatitis C virus was determined as 15 nM. In addition, the IC50 in data set [1] worked out at 5 nM.

Regarding `CC(C)(C)CCC1(NCc2ccco2)C(=O)C(C2=NS(=O)(=O)c3cc(NS(C)(=O)=O)ccc3N2)=C(O)c2ccccc21` (stereo not drawn), the EC50 with Hepatitis C virus is 10 nM. Besides, in data set [1], the IC50 stood at 12 nM.

Regarding `CON[C@]1(CCC(C)C)C(=O)C(C2=NS(=O)(=O)c3cc(NS(C)(=O)=O)ccc3N2)=C(O)c2ccccc21`, in data set [2], the AUC(0-inf) came out at 350 ng·h/mL. The half-life in data set [3] was 36 min. Moreover, the EC50 in the data set on Hepatitis C virus was 12 nM. For the same compound, the clearance in data set [4] is 45 mL/min/kg. The bioavailability in data set [5] was 34.1%. Also, the IC50 in data set [1] is 6 nM.

As to `CC(C)(C)CCC1(NCc2ccc(OCc3ccccc3)cc2)C(=O)C(C2=NS(=O)(=O)c3cc(NS(C)(=O)=O)ccc3N2)=C(O)c2ccccc21` (stereo not drawn), in the data set with Hepatitis C virus, the EC50 is 118 nM. Besides, the IC50 in data set [1] was 27 nM.

Turning to `CC(C)CCC1(NC(=O)c2ccccc2)C(=O)C(C2=NS(=O)(=O)c3cc(NS(C)(=O)=O)ccc3N2)=C(O)c2ccccc21` (stereo not drawn), in data set [1], the IC50 came out at 108 nM.

Take `COc1cccc(CNC2(CCC(C)C)C(=O)C(C3=NS(=O)(=O)c4cc(NS(C)(=O)=O)ccc4N3)=C(O)c3ccccc32)c1` (stereo not drawn): the EC50 in the data set with Hepatitis C virus was found to be 38 nM. For the same compound, the IC50 in data set [1] amounted to 14 nM.

In the case of `CONC1(CCC(C)C)C(=O)C(C2=NS(=O)(=O)c3cc(NS(C)(=O)=O)ccc3N2)=C(O)c2ccccc21` (stereo not drawn), in the data set with Hepatitis C virus, the EC50 turned out to be 16 nM. Moreover, the IC50 in data set [1] turned out to be 10 nM.

As to `COc1ccc(OC)c(CNC2(CCC(C)(C)C)C(=O)C(C3=NS(=O)(=O)c4cc(NS(C)(=O)=O)ccc4N3)=C(O)c3ccccc32)c1` (stereo not drawn), the EC50 in the data set with Hepatitis C virus stood at 15 nM. Besides, the IC50 in data set [1] was found to be 10 nM.

For `CC(C)CCC1(N)C(=O)C(C2=NS(=O)(=O)c3cc(NS(C)(=O)=O)ccc3N2)=C(O)c2ccccc21` (stereo not drawn), in the data set with Hepatitis C virus, the EC50 turned out to be 29 nM. For the same compound, the IC50 in data set [1] amounted to 12 nM.

Take `CC(C)(C)CCC1(NCc2ccccc2C(F)(F)F)C(=O)C(C2=NS(=O)(=O)c3cc(NS(C)(=O)=O)ccc3N2)=C(O)c2ccccc21` (stereo not drawn): the EC50 in the data set with Hepatitis C virus came to 35 nM. The IC50 in data set [1] came to 33 nM.

For `Cc1cc(C)c(CNC2(CCC(C)(C)C)C(=O)C(C3=NS(=O)(=O)c4cc(NS(C)(=O)=O)ccc4N3)=C(O)c3ccccc32)c(C)c1` (stereo not drawn), the EC50 in the data set with Hepatitis C virus came out at 60 nM. Also, the IC50 in data set [1] was found to be 33 nM.

For the compound `COc1cccc(CNC2(CCC(C)(C)C)C(=O)C(C3=NS(=O)(=O)c4cc(NS(C)(=O)=O)ccc4N3)=C(O)c3ccccc32)c1` (stereo not drawn), the EC50 in the data set on Hepatitis C virus is 20 nM. Besides, in data set [1], the IC50 was found to be 13 nM.

`CON(C(C)=O)C1(CCC(C)C)C(=O)C(C2=NS(=O)(=O)c3cc(NS(C)(=O)=O)ccc3N2)=C(O)c2ccccc21` (stereo not drawn): the IC50 in data set [1] was determined as 83 nM.

For the origin of these results see ChEMBL document CHEMBL1138515, “Synthesis and biological characterization of B-ring amino analogues of potent benzothiadiazine hepatitis C virus polymerase inhibitors” (J Med Chem, 2009).
